Bioassay records from PubChem BioAssay.
pCIP destab – p/CIP protein destabilization; Q05BA5; F442A p/CIP-EGFP cells, EGFP fluorescence, 16 h; decrease of EGFP signal, % at 10 µM; hit rate 0.01% among 290,000; AID 1984;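 active = EGFP signal decrease of at least 30% at 10 µM or well 3 SD below plate mean, unless failing retest; inactive = the rest, including hits failing retest or dose response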
Target sequence (Q05BA5 1-1403): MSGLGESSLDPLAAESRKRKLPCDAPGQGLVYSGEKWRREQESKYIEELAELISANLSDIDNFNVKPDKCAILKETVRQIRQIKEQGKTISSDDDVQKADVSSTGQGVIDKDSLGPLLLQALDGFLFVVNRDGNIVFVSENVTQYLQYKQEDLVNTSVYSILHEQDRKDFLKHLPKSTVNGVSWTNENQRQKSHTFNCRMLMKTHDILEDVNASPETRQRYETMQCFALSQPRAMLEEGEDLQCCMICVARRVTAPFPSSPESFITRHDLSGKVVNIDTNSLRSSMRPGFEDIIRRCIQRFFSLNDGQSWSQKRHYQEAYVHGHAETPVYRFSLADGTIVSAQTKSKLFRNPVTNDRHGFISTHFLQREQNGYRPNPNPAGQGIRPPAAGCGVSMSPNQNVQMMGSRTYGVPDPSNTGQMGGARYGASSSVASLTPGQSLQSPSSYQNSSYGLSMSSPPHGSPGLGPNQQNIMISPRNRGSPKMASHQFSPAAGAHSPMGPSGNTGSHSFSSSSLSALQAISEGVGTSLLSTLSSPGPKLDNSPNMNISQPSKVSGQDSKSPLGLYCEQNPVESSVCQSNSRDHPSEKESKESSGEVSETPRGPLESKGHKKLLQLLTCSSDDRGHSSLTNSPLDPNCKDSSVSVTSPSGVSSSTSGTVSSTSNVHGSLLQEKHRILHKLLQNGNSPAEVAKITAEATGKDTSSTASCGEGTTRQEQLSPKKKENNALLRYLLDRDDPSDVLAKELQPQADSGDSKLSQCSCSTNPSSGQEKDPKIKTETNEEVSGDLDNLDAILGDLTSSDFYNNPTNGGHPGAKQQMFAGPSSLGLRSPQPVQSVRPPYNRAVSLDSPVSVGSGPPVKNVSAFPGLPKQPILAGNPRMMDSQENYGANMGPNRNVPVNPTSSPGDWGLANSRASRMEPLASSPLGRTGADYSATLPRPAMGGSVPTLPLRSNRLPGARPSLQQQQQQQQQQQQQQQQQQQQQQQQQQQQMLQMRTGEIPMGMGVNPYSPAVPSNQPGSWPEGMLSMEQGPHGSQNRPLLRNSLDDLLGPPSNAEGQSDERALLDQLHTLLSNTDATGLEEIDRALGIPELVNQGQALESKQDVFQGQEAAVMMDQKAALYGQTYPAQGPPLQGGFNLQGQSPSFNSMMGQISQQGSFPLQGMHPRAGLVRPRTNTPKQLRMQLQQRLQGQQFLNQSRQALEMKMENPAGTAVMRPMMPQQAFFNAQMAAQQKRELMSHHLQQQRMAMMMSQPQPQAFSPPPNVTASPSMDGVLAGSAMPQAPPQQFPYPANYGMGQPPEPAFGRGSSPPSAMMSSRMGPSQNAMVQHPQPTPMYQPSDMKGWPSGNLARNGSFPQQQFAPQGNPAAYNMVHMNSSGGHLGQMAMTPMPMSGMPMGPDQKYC
Dynein cargo inh – dynein cargo transport inhibition | 3617.4 mouse cells, GR-EGFP nuclear translocation imaging; test concentration mostly 20 µM; stimulated with dexamethasone, 1 µM; stronger effect = lower value | z-score, hits read low | hit rate 0.47% among 220,000 | AID 1381;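 active = plate z-score of nuclear minus cytoplasmic receptor signal below a set negative limit, without overly bright fluorescence or cell loss, cut at about -3.5 in these data, passing the limit was not always enough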;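 also: z-score of nuclear minus cytoplasmic ring GR-EGFP intensity difference per well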
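Buffer or medium: tetracycline-free induction medium containing charcoal-stripped FBS / Reagent: dexamethasone agonist, 1.0 µM final, for 30 min / Technique: automated 10x imaging of fixed Hoechst-stained cells / Times: induction 48 h, compound 1 h, agonist 30 min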
CHOP UPR activ – activators of apoptotic arm of unfolded protein response (CHOP). CHO-CHOP luciferase reporter, UPR activation, luminescence; percent of tunicamycin response over DMSO baseline. activation, % at 10 µM. hit rate 0.34% among 330,000;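 active = at 10 µM dose, activation of 40% or more, normalized to positive control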
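Evaluation: % reporter activation, DMSO baseline versus tunicamycin full activation; System: CHO-CHOP luciferase reporter cell line; Input: 500 cells/well; Incubation: 6 h compound treatment, 37 °C; Measured by: Steady-Glo luciferase luminescence; Dosing: one dose, 10 µM in 0.5% DMSO; Buffer or medium: F12 medium, 10% FBS; Benchmarks: positive tunicamycin 10 µg/mL, negative DMSO alone.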
B2AR ag – human beta-2 adrenergic receptor agonism by FAP; P07550; Am2.2-beta2AR cells, FAP receptor internalization, flow cytometry; response, % (concentration not given with the values); hit rate 0.43% among 340,000;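 active = response above a set limit, near 3 SD of response in nonfluorescent compounds, cut at about 42% in these data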
UPR XBP1 act – adaptive UPR (XBP1) activation | CHO-XBP1 luciferase reporter, IRE1-XBP1 UPR activation, luminescence; percent of tunicamycin response, DMSO as zero | activation, % at 20 µM | hit rate 0.33% among 330,000 | AID 463104;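 active = versus positive control, 20 µM dose yields 30% or more activation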
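assay system = CHO-XBP1 luciferase reporter cells | amount = 1000 cells/well | buffer or medium = F12 plus 10% FBS | compound dosing = single point, 20 µM final compound, 1% DMSO | incubation = 16-18 h cell attachment at 37 °C, then 6 h compound exposure | detection = Steady-Glo luminescence read | controls = tunicamycin 10 µg/mL and vehicle-only wells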
CHOP inh – CHOP inhibition in unfolded protein response | CHO-K1 CHOP-promoter luciferase, tunicamycin-induced, 15-18 h | inhibition, % at 10 µM | hit rate 3.8% among 220,000;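 active = compounds that reduced the stress-induced luciferase reporter signal by more than about 70% of percent inhibition, limit read from the data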
Large screens that a line does not name were inactive. The full list was thinned out, with hits kept by preference.

CCN(CC)c1ccc2c(Cl)cc(=O)oc2c1	CHOP inh 94 (no result: B2AR ag)
Cc1ccc(C(=O)N2CCN(c3ccc(NC(=S)NC(=O)Cc4ccccc4)cc3)CC2)cc1	CHOP inh 74.0
COC(=O)c1cc(C(=O)c2ccc(Cl)cc2Cl)cn1C	CHOP inh 72
O=C(Nc1cc(Cl)cc(Cl)c1)c1ccc(Cn2c(=O)[nH]c3ccsc3c2=O)cc1	CHOP inh 94.2
CC(Nc1ccc(Br)cc1)C(=O)N/N=C/c1ccccc1OCc1ccccc1 (stereo unspecified)	CHOP inh 91.6
CCCCN(CCCC)S(=O)(=O)c1ccc(NC(=O)Cc2cccs2)cc1	B2AR ag 51.0, CHOP inh 81.7
CCCOc1ccc(NC(=O)C2CC(=O)N/C(=N/N=C(\C)CCc3ccc4c(c3)OCO4)S2)cc1 (stereo unspecified)	CHOP inh 78
Oc1ccc(/C=N/Nc2ccc(Cl)nn2)c(O)c1O	B2AR ag 92 (no result: Dynein cargo inh, CHOP inh)
Cc1ccc(S(=O)(=O)N2CCCCC2)cc1NC(=O)c1ccc(Br)o1	none (no result: pCIP destab, Dynein cargo inh, CHOP inh)
Cc1cn(-c2cc(NC(=O)c3ccc(C)c(NC(=O)c4cccc(-c5cn[nH]c(=O)c5)c4)c3)cc(C(F)(F)F)c2)cn1	B2AR ag 78.1 (no result: Dynein cargo inh, CHOP inh)
O=c1[nH]c(CN(CCO)CCO)nc2c1C1(CCCCC1)Cc1ccccc1-2	none
COc1ccccc1NC(=O)CN1CCN(CC(=O)Nc2ccccc2F)CC1	none (no result: pCIP destab, Dynein cargo inh, CHOP UPR activ, UPR XBP1 act, CHOP inh)
CC[C@H](C)[C@H](NC(=O)c1ccc(Cl)cc1)C(=O)OCC(=O)c1c(N)n(C)c(=O)n(C)c1=O	none (no result: pCIP destab, Dynein cargo inh, CHOP inh)
Cc1cccc(Nc2nc(NCCCN3CCOCC3)nc(N)c2[N+](=O)[O-])c1	none
Cc1ccc(-c2nc(CS(=O)(=O)CC(=O)N3CCc4ccccc4C3)c(C)o2)cc1	CHOP inh 72.4
Cc1ccc(Cn2cc(CCC(=O)O)c3ccccc32)cc1	none (no result: Dynein cargo inh, CHOP inh)
COc1ccc(C)cc1NC(=O)CN1CCN(CC(=O)Nc2ccccc2F)CC1	CHOP inh 79
Cc1cc(=O)[nH]c(-n2nc(C)c(Oc3ccccc3O)c2C)n1	none
CCCCn1c(SCC(=O)c2c(N)n(C3CC3)c(=O)[nH]c2=O)nc2cc(S(N)(=O)=O)ccc21	none (no result: pCIP destab, Dynein cargo inh, CHOP inh)
COc1ccc(OC)c2sc(NC(=O)c3ccc(Br)s3)nc12	CHOP inh 91
O=C(CCl)N1c2ccccc2OCC1c1ccccc1 (stereo unspecified)	CHOP inh 106
N#CC1=C(N)N2C(=C(C#N)C1c1ccccc1)Sc1ccccc12 (stereo unspecified)	none (no result: B2AR ag)
FC(F)(F)c1nc(Oc2ccccc2)c2ccccc2n1	CHOP inh 83
NC(=S)Nc1cccc(O)c1	none
CCOC(=O)C1(Cc2ccccc2)CCN(Cc2ccc(C)s2)CC1	CHOP inh 90
Cc1ccc(Cn2cnc3ccccc32)cc1	none
CCNc1sc(C(=O)c2cccs2)c(N)c1-c1nc2ccccc2s1	CHOP inh 78
COc1ccc(/C=N/Nc2ncnc3c2[nH]c2ccccc23)c(OC)c1OC	none
O=C1C=C(Nc2ccc(Cl)cc2)CC(c2ccc(Cl)cc2)C1 (stereo unspecified)	none
COc1ccc(Nc2nccc(N(C)C)c2C#N)cc1	none
CCOc1cccc(NC(=O)C2CC(=O)N(C)C(=Nc3cccc(F)c3)S2)c1 (stereo unspecified)	CHOP inh 91
CCN(CC)Cc1nc2c(c(=O)[nH]1)C1(CCCC1)Cc1ccccc1-2	CHOP inh 84
COC(=O)CCCNC(=O)c1ccc(OS(=O)(=O)c2cc([N+](=O)[O-])ccc2C)cc1	none (no result: pCIP destab, Dynein cargo inh, CHOP inh)
Oc1ccc(/C=N/N2CCN(C3c4ccccc4-c4ccccc43)CC2)cc1	none
CC1CN(S(=O)(=O)c2ccc(C(=O)Nc3nnc(-c4ccc5c(c4)CCCC5)o3)cc2)CC(C)O1 (stereo unspecified)	CHOP inh 104
COc1ccc(NC(=O)CS(=O)(=O)Cc2nc(-c3ccc(C)cc3)oc2C)cc1	none (no result: Dynein cargo inh, CHOP inh)
O=C(COC(=O)CN1C(=O)C(=O)c2ccccc21)OCN1C(=O)c2ccccc2C1=O	none
Cc1ccc(/C=C/C(=O)N2CCc3ccccc3C2)cc1	CHOP inh 71.6
